Reference: ChEMBL document CHEMBL4715728, “New bifunctional antioxidant/σ1 agonist ligands: Preliminary chemico-physical and biological evaluation” (Bioorg Med Chem, 2016)

Key:
[1] = Cytotoxicity against Sprague-Dawley rat Cerebral cortex neuron assessed as LDH activity at 25 uM incubated for 24 hrs by LDH assay (reference value: […]); format: tissue-based
Method in brief: (§1)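 Primary fetal rat cortical neurons, matured 8 days on poly-D-lysine, exposed 24 h at 37 °C to compound (0.1–100 µM; DMSO 0.5% or water vehicle). LDH released into 100 µl culture medium was measured by kit as the rate of NAD+ reduction (absorbance increase at 490 nm). Positive control was mitomycin C. Four independent experiments.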

[2] = Stability of compound in fasted state stimulated intestinal fluid at pH 1.3 assessed as rate of compound hydrolysis in presence of 10 mg/ml pepsin by HPLC-UV assay; format: ADME; conditions: isolated protein
Method in brief: (§2)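 HCl buffer with pepsin or phosphate buffer with pancreatin (10 or 40 mg/ml), preincubated at 37 °C. Drug stock (50 µM in ethanol/fasted state intestinal fluid 1:9) added and shaken at 37 °C, 650 rpm. Samples quenched with ice-cold acetonitrile containing 0.5% formic acid, centrifuged at 2 °C, and the supernatant assayed by HPLC-UV. Three experiments.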

[3] = Antioxidant activity in Sprague-Dawley rat Cerebral cortex neuron assessed as total oxidative stress level by measuring H2O2 equivalents at 50 uM after 24 hrs (reference value: 2.3 +/- 0.3 umol/L); format: functional
Method in brief: (§3)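 Primary cerebral cortex neurons from rat fetuses, grown on poly-D-lysine in neurobasal medium with fetal calf serum (5% CO2, 37 °C), tested after 8 days in culture. Compounds in DMSO (0.5%) or sterile water were added and incubated 24 h at 37 °C. Cells were washed in ice-cold PBS and homogenized in 0.9% saline. Intracellular TAC (Trolox equiv.) and TOS (H2O2 equiv.) were read by kit. Ascorbic acid 10 µM (TAC) and H2O2 25 µM (TOS) served as positive controls. Four independent experiments.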

[4] = Stability of compound in fasted state stimulated intestinal fluid at pH 1.3 assessed as half life in presence of 40 mg/ml pepsin by HPLC-UV assay; format: ADME; conditions: fasted state simulated intestinal fluid with pepsin; method in brief: as §2
[5] = Cytotoxicity against Sprague-Dawley rat Cerebral cortex neuron assessed as LDH activity at 0.1 uM incubated for 24 hrs by LDH assay (reference value: […]); format: tissue-based; method in brief: as §1
[6] = Stability of compound in phosphate buffer at pH 7.4 assessed as rate of compound hydrolysis by HPLC-UV assay; format: physicochemical
Method in brief: (§4)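 Chemical hydrolysis in 0.02 M HCl buffer pH 1.3 (non-enzymatic simulated gastric fluid) or 0.02 M phosphate buffer pH 7.4, each containing 20% acetonitrile, at 37 °C. Started by adding the 10^-4 M acetonitrile stock. Samples taken over time and analyzed by HPLC-UV at 220 nm. Rate constants are means of triplicates.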

[7] = Antioxidant activity in Sprague-Dawley rat Cerebral cortex neuron assessed as total antioxidant capacity by measuring trolox equivalents at 1 uM after 24 hrs; format: functional; method in brief: as §3
[8] = Antioxidant activity in Sprague-Dawley rat Cerebral cortex neuron assessed as total antioxidant capacity by measuring trolox equivalents at 25 uM after 24 hrs; format: functional; method in brief: as §3
[9] = Cytotoxicity against Sprague-Dawley rat Cerebral cortex neuron assessed as LDH activity at 50 uM incubated for 24 hrs by LDH assay (reference value: […]); format: tissue-based; method in brief: as §1
[10] = Cytotoxicity against Sprague-Dawley rat Cerebral cortex neuron assessed as cell viability at 100 uM incubated for 24 hrs by MTT assay relative to control; format: tissue-based; conditions: cerebral cortex neurons, read-out: Activity
Method in brief: (§5)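 Primary fetal rat cortical neurons, matured 8 days, treated 24 h at 37 °C with compound (0.1–100 µM; 0.5% DMSO or water vehicle). MTT 0.7 mg/ml was then added for 30 min at 37 °C, and formazan was extracted with isopropanol/formic acid (95:5) and read at 560 nm. Untreated control was set as 100% viability. Four independent experiments.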

[11] = Stability of compound in non-enzymatic stimulated-gastric fluid at pH 1.3 assessed as rate of compound hydrolysis by HPLC-UV assay; format: physicochemical; conditions: simulated gi fluid; method in brief: as §4
[12] = Antioxidant activity in Sprague-Dawley rat Cerebral cortex neuron assessed as total antioxidant capacity by measuring trolox equivalents at 10 uM after 24 hrs; format: functional; method in brief: as §3
[13] = Antioxidant activity in Sprague-Dawley rat Cerebral cortex neuron assessed as total antioxidant capacity by measuring trolox equivalents at 0.1 uM after 24 hrs; format: functional; method in brief: as §3
[14] = Stability of compound in rat plasma assessed as half life by HPLC-UV assay; format: ADME, cell-free
Method in brief: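 Citrated human or rat plasma diluted to 80% with 0.02 M phosphate buffer pH 7.4, 37 °C with shaking. Compound added from a 1 mg/ml acetonitrile stock. Aliquots deproteinized with 0.01 M HCl in methanol, centrifuged, and analyzed by HPLC-UV (C8 column, KH2PO4/methanol pH 2.5, 220 nm). Remaining intact compound plotted against time. Three experiments.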

[15] = Antioxidant activity in Sprague-Dawley rat Cerebral cortex neuron assessed as total oxidative stress level by measuring H2O2 equivalents at 0.1 uM after 24 hrs (reference value: 2.3 +/- 0.3 umol/L); format: functional; method in brief: as §3
[16] = Cytotoxicity against Sprague-Dawley rat Cerebral cortex neuron assessed as LDH activity at 1 uM incubated for 24 hrs by LDH assay (reference value: […]); format: tissue-based; method in brief: as §1
[17] = Antioxidant activity in Sprague-Dawley rat Cerebral cortex neuron assessed as total antioxidant capacity by measuring trolox equivalents at 100 uM after 24 hrs; format: functional; method in brief: as §3
[18] = Antioxidant activity in Sprague-Dawley rat Cerebral cortex neuron assessed as total antioxidant capacity by measuring trolox equivalents at 50 uM after 24 hrs; format: functional; method in brief: as §3
[19] = Antioxidant activity in Sprague-Dawley rat Cerebral cortex neuron assessed as total oxidative stress level by measuring H2O2 equivalents at 10 uM after 24 hrs (reference value: 2.3 +/- 0.3 umol/L); format: functional; method in brief: as §3
[20] = Cytotoxicity against Sprague-Dawley rat Cerebral cortex neuron assessed as LDH activity at 100 uM incubated for 24 hrs by LDH assay (reference value: […]); format: tissue-based; method in brief: as §1
[21] = Cytotoxicity against Sprague-Dawley rat Cerebral cortex neuron assessed as cell viability at 0.1 uM incubated for 24 hrs by MTT assay relative to control; format: tissue-based; conditions: cerebral cortex neurons, read-out: Activity; method in brief: as §5
[22] = Stability of compound in non-enzymatic stimulated-gastric fluid at pH 1.3 assessed as half life by HPLC-UV assay; format: physicochemical; conditions: non-enzymatic simulated gastric fluid; method in brief: as §4
[23] = Stability of compound in fasted state stimulated intestinal fluid at pH 7.4 assessed as half life in presence of 40 mg/ml pancreatin by HPLC-UV assay; format: ADME; conditions: for half-life: fasted state simulated intestinal fluid with pancreatin; method in brief: as §2
[24] = Cytotoxicity against rat Sprague-Dawley Cerebral cortex neuron assessed as cell viability at 50 uM incubated for 24 hrs by MTT assay relative to control; format: tissue-based; conditions: cerebral cortex neurons, read-out: Activity; method in brief: as §5
[25] = Antioxidant activity in Sprague-Dawley rat Cerebral cortex neuron assessed as total oxidative stress level by measuring H2O2 equivalents at 100 uM after 24 hrs (reference value: 2.3 +/- 0.3 umol/L); format: functional; method in brief: as §3
[26] = Antioxidant activity in Sprague-Dawley rat Cerebral cortex neuron assessed as total oxidative stress level by measuring H2O2 equivalents at 25 uM after 24 hrs (reference value: 2.3 +/- 0.3 umol/L); format: functional; method in brief: as §3

O=C(CCCCC1CCSS1)OC1CCN(Cc2ccc(F)cc2)CC1 (centres undefined)
Activity [1]: 0.3 mU/ml
Drug degradation [2]: 0.184 h⁻¹
Activity [3]: 0.5 µmol/L
half-life [4]: 0.68 h
Activity [5]: 0.3 mU/ml
Drug degradation [6]: 0.019 h⁻¹
TAC [7]: 11.2 mmol/L
TAC [8]: 12.6 mmol/L
Activity [9]: 0.32 mU/ml
viability at 24 h, 100 µM [10]: 95.6%
Drug degradation [11]: 0.015 h⁻¹
TAC [12]: 11.1 mmol/L
TAC [13]: 11 mmol/L
half-life [14]: 0.56 h
Activity [15]: 0.4 µmol/L
Activity [16]: 0.3 mU/ml
TAC [17]: 12.4 mmol/L
TAC [18]: 13.5 mmol/L
Activity [19]: 0.4 µmol/L
Activity [20]: 0.32 mU/ml
viability at 24 h, 0.1 µM [21]: 97.5%
half-life [22]: 47 h
t1/2 ([23]; simulated gi fluid): Unstable
viability at 24 h, 50 µM [24]: 95.8%
Activity [25]: 0.5 µmol/L
Activity [26]: 0.4 µmol/L

O=C(CCCCC1CCSS1)OC1CCN(Cc2ccccc2)CC1 (centres undefined)
Activity [1]: 0.32 mU/ml
Drug degradation [2]: 0.028 h⁻¹
Activity [3]: 0.4 µmol/L
half-life [4]: 23.1 h
Activity [5]: 0.3 mU/ml
Drug degradation [6]: 0.017 h⁻¹
TAC [7]: 10.9 mmol/L
TAC [8]: 13.8 mmol/L
Activity [9]: 0.3 mU/ml
viability at 24 h, 100 µM [10]: 97.8%
Drug degradation [11]: 0.012 h⁻¹
TAC [12]: 11.4 mmol/L
TAC [13]: 10.8 mmol/L
t1/2 [14]: Unstable
Activity [15]: 0.5 µmol/L
Activity [16]: 0.26 mU/ml
TAC [17]: 12.5 mmol/L
TAC [18]: 13.6 mmol/L
Activity [19]: 0.4 µmol/L
Activity [20]: 0.32 mU/ml
viability at 24 h, 0.1 µM [21]: 99.8%
half-life [22]: 58.7 h
half-life [23]: 0.09 h
viability at 24 h, 50 µM [24]: 97.6%
Activity [25]: 0.5 µmol/L
Activity [26]: 0.5 µmol/L

O=C(CCCCC1CCSS1)N1CCN(Cc2ccccc2)CC1 (centres undefined)
Activity [1]: 0.32 mU/ml
Drug degradation [2]: 0.01 h⁻¹
Activity [3]: 0.5 µmol/L
half-life [4]: 66.2 h
Activity [5]: 0.3 mU/ml
Drug degradation [6]: 0.013 h⁻¹
TAC [7]: 11.1 mmol/L
TAC [8]: 12.9 mmol/L
Activity [9]: 0.34 mU/ml
viability at 24 h, 100 µM [10]: 95.4%
Drug degradation [11]: 0.007 h⁻¹
TAC [12]: 12.6 mmol/L
TAC [13]: 10.4 mmol/L
t1/2 [14]: Unstable
Activity [15]: 0.5 µmol/L
Activity [16]: 0.32 mU/ml
TAC [17]: 14.6 mmol/L
TAC [18]: 14.8 mmol/L
Activity [19]: 0.4 µmol/L
Activity [20]: 0.34 mU/ml
viability at 24 h, 0.1 µM [21]: 99.4%
half-life [22]: 93 h
half-life [23]: 9.58 h
viability at 24 h, 50 µM [24]: 96%
Activity [25]: 0.5 µmol/L
Activity [26]: 0.5 µmol/L

COc1ccc(CN2CCC(OC(=O)CCCCC3CCSS3)CC2)cc1 (centres undefined)
Activity [1]: 0.32 mU/ml
Drug degradation [2]: 0.018 h⁻¹
Activity [3]: 0.5 µmol/L
half-life [4]: 22.2 h
Activity [5]: 0.28 mU/ml
Drug degradation [6]: 0.019 h⁻¹
TAC [7]: 11.3 mmol/L
TAC [8]: 11.4 mmol/L
Activity [9]: 0.34 mU/ml
viability at 24 h, 100 µM [10]: 91.2%
Drug degradation [11]: 0.013 h⁻¹
TAC [12]: 11 mmol/L
TAC [13]: 10.8 mmol/L
half-life [14]: 0.46 h
Activity [15]: 0.5 µmol/L
Activity [16]: 0.29 mU/ml
TAC [17]: 10.7 mmol/L
TAC [18]: 10.9 mmol/L
Activity [19]: 0.4 µmol/L
Activity [20]: 0.34 mU/ml
viability at 24 h, 0.1 µM [21]: 99.5%
half-life [22]: 52 h
half-life [23]: 2.83 h
viability at 24 h, 50 µM [24]: 95%
Activity [25]: 0.5 µmol/L
Activity [26]: 0.5 µmol/L
